This is an account of results in ChEMBL document CHEMBL1143869, “Amide bond direction modulates G-quadruplex recognition and telomerase inhibition by 2,6 and 2,7 bis-substituted anthracenedione derivatives” (Bioorg Med Chem, 2008).

Structures are written as SMILES.

The species named for test [1] is Homo sapiens. As to the kind of experiment: Binding affinity to human telomeric G-quadraflex assessed as thermal stability at 10 uM by FRET assay. In short, it runs like this:
(§1)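 Human telomeric (GGGTTA)4 oligonucleotide labelled with fluorescein at the 5'-end and MethylRed quencher at the 3'-end, folded into an intramolecular G-quadruplex in 50 mM potassium phosphate buffer, pH 7.4. Fluorescence melting was run on a Roche Light Cycler (excitation 488 nm, emission 520 nm) without and with ligand. Stabilisation was taken as the increase in melting temperature.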

The species entered for test [2] is Homo sapiens. The experiment in a line: Binding affinity to human telomeric G-quadraflex assessed as thermal stability at 1 uM by FRET assay. A digest of the protocol: as §1
A short description of test [3]: Inhibition of human telomerase in JR8 cells by TRAP assay. Type of test: cell-based. A digest of the protocol: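 Modified TRAP assay. Telomerase source was supernatant of JR8 cell lysate (13000 rpm, 30 min, 4 °C). The 50 µl reaction held 50 µM dNTPs, 0.2 µg labelled TS, 0.1 µg ACX return primer, 500 ng protein extract, 2 U Taq and a TSNT internal control with NT primer, with or without drug at increasing concentrations. Telomerase was inactivated at 85 °C for 5 min. PCR ran 25 cycles (94/65/72 °C, 30 s each). Products were resolved on a 2% agarose gel and stained with ethidium bromide.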

With `NCCNC(=O)c1ccc2c(c1)C(=O)c1ccc(C(=O)NCCN)cc1C2=O`, the ΔTm in the test listed under Homo sapiens [1] is 10 °C; in the test filed under Homo sapiens [2], 2 °C. This molecule also registered an EC50 in test [3] of 5.2 µM.
For `NCCC(=O)Nc1ccc2c(c1)C(=O)c1cc(NC(=O)CCN)ccc1C2=O` the same measures were 27.3 °C, 11.3 °C and 1.2 µM.
As to `O=C(NCCN1CCCC1)c1ccc2c(c1)C(=O)c1ccc(C(=O)NCCN3CCCC3)cc1C2=O`, the ΔTm was determined as 10.8 °C in the test filed under Homo sapiens [1] and 1.8 °C in the test filed under Homo sapiens [2]. In addition, the EC50 in test [3] is 10.4 µM.
For `NCCC(=O)Nc1ccc2c(c1)C(=O)c1ccc(NC(=O)CCN)cc1C2=O`, the ΔTm in the test filed under Homo sapiens [1] amounted to 18.1 °C; in the test listed under Homo sapiens [2], 9.1 °C. The molecule also yielded an EC50 in test [3] of 1.2 µM.
With `O=C(CCN1CCCC1)Nc1ccc2c(c1)C(=O)c1ccc(NC(=O)CCN3CCCC3)cc1C2=O`, the ΔTm in the test listed under Homo sapiens [1] is 19.2 °C; in the test listed under Homo sapiens [2], 5.9 °C. The same molecule had an EC50 in test [3] of 2.5 µM.
Take `NCCNC(=O)c1ccc2c(c1)C(=O)c1cc(C(=O)NCCN)ccc1C2=O`: the ΔTm in the test listed under Homo sapiens [1] was 12.9 °C; in the test filed under Homo sapiens [2], 3.3 °C. In test [3], this molecule came in with an EC50 of 14.5 µM.

The term ΔTm denotes the shift of the melting midpoint relative to a reference. Usually EC50 stands for the concentration giving half of the maximal effect. Higher therefore signals lower potency in that assay.
